# Results from ChEMBL document CHEMBL4346672, “Antimicrobial and KPC/AmpC inhibitory activity of functionalized benzosiloxaboroles” (Eur J Med Chem, 2019).
# Calls of active or inactive are those of the source. No cut-off for these calls is given here.
# What was measured:
# [1] = system: Klebsiella pneumoniae ATCC BAA-1705; assay: Inhibition of beta lactamase KPC in Klebsiella pneumoniae ATCC BAA 1705 assessed as potentiation of meropenem-induced antibacterial activity by measuring diameter of zone inhibition at 0.3 mg incubated for 18 hrs in presence of 10 ug meropenem by CLSI disc diffusion method (Rvb=[…] mm)
# [2] = system: Klebsiella pneumoniae; assay: Inhibition of beta lactamase KPC-3 in Klebsiella pneumoniae 83 assessed as potentiation of ceftazidime-induced antibacterial activity by measuring ceftazidime MIC at 16 mg/L incubated for 18 hrs by broth dilution method (reference value: >[…] mg/L)
# [3] = system: Klebsiella pneumoniae 700603; assay: (§1) Inhibition of extended-spectrum beta lactamase in Klebsiella pneumoniae ATCC 700603 assessed as potentiation of cefotaxime-induced antibacterial activity by measuring diameter of zone inhibition at 0.3 mg incubated for 18 hrs in presence of 10 ug cefotaxime by CLSI disc diffusion method (Rvb=19 mm)
# Outline: (§2)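 EUCAST ESBL combination disc test on Mueller-Hinton agar. Zones were compared between a ceftazidime or cefotaxime disc alone and the same disc plus agent at 0.3 mg per disc. Clavulanic acid discs at 0.01 mg per disc served as reference. Plates were incubated at 35 °C for 18 h. A difference of at least 5 mm was counted as inhibition.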
# [4] = system: Klebsiella pneumoniae; assay: Inhibition of beta lactamase KPC-3 in Klebsiella pneumoniae 83 assessed as potentiation of meropenem-induced antibacterial activity by measuring meropenem MIC at 16 mg/L incubated for 18 hrs by broth dilution method (reference value: […] mg/L)
# [5] = system: Klebsiella pneumoniae ATCC BAA-1705; assay: Inhibition of beta lactamase KPC-2 in Klebsiella pneumoniae ATCC BAA 1705 assessed as potentiation of ceftazidime-induced antibacterial activity by measuring ceftazidime MIC at 16 mg/L incubated for 18 hrs by broth dilution method
# [6] = system: Escherichia coli; assay: Inhibition of beta lactamase CMY-2 in Escherichia coli 77 assessed as potentiation of ceftazidime-induced antibacterial activity by measuring ceftazidime MIC at 16 mg/L incubated for 18 hrs by broth dilution method (reference value: […] mg/L)
# [7] = system: Klebsiella pneumoniae; assay: Inhibition of beta lactamase KPC-3 in Klebsiella pneumoniae 81 assessed as potentiation of meropenem-induced antibacterial activity by measuring meropenem MIC at 16 mg/L incubated for 18 hrs by broth dilution method (reference value: […] mg/L)
# [8] = system: Klebsiella pneumoniae; assay: Inhibition of beta lactamase CMY-2 in Klebsiella pneumoniae 78 assessed as potentiation of ceftazidime-induced antibacterial activity by measuring ceftazidime MIC at 16 mg/L incubated for 18 hrs by broth dilution method (reference value: >[…] mg/L)
# [9] = system: Pseudomonas aeruginosa; assay: Inhibition of beta lactamase VIM in Pseudomonas aeruginosa 698 assessed as potentiation of ceftazidime-induced antibacterial activity by measuring ceftazidime MIC at 16 mg/L incubated for 18 hrs by broth dilution method (reference value: […] mg/L)
# [10] = system: Klebsiella pneumoniae ATCC BAA-1705; assay: Inhibition of beta lactamase KPC-2 in Klebsiella pneumoniae ATCC BAA 1705 assessed as potentiation of meropenem-induced antibacterial activity by measuring meropenem MIC at 16 mg/L incubated for 18 hrs by broth dilution method (reference value: […] mg/L)
# [11] = system: Klebsiella pneumoniae; assay: Inhibition of beta lactamase KPC-2 in Klebsiella pneumoniae 75 assessed as potentiation of meropenem-induced antibacterial activity by measuring meropenem MIC at 16 mg/L incubated for 18 hrs by broth dilution method (reference value: […] mg/L)
# [12] = system: Escherichia coli; assay: Inhibition of beta lactamase KPC-3 in Escherichia coli 82 TR assessed as potentiation of ceftazidime-induced antibacterial activity by measuring ceftazidime MIC at 16 mg/L incubated for 18 hrs by broth dilution method (reference value: […] mg/L)
# [13] = biological target: Class A carbapenemase KPC-2 (Escherichia coli) (UniProt A8DS27); assay: Inhibition of beta lactamase KPC-2 in Escherichia coli 76 assessed as potentiation of ceftazidime-induced antibacterial activity by measuring ceftazidime MIC at 16 mg/L incubated for 18 hrs by broth dilution method (reference value: >[…] mg/L)
# [14] = system: Klebsiella pneumoniae; assay: Inhibition of beta lactamase KPC-3 in Klebsiella pneumoniae 81 assessed as potentiation of ceftazidime-induced antibacterial activity by measuring ceftazidime MIC at 16 mg/L incubated for 18 hrs by broth dilution method (reference value: >[…] mg/L)
# [15] = system: Escherichia coli; assay: Inhibition of beta lactamase KPC-3 in Escherichia coli 82 TR assessed as potentiation of meropenem-induced antibacterial activity by measuring meropenem MIC at 16 mg/L incubated for 18 hrs by broth dilution method (reference value: 2 mg/L)
# [16] = system: Pseudomonas aeruginosa; assay: Inhibition of beta lactamase AmpC in Pseudomonas aeruginosa MUW 700 assessed as potentiation of ceftazidime-induced antibacterial activity by measuring diameter of zone inhibition at 0.3 mg incubated for 18 hrs in presence of 30 ug ceftazidime by CLSI disc diffusion method (Rvb=11 mm)
# Outline: (§3)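 AmpC combination disc test on Mueller-Hinton agar, following EUCAST guidance and Yagi et al. Inhibition zones were compared between a CAZ-30 disc and a ceftazidime disc plus agent or PBA, each at 0.3 mg per disc. Plates were incubated at 35 °C for 18 h. A zone difference of at least 5 mm was counted as inhibition.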
# [17] = system: Klebsiella pneumoniae 700603; assay: as §1, with “ceftazidime-induced” for “cefotaxime-induced”, “ceftazidime” for “cefotaxime”, “(Rvb=13” for “(Rvb=19”; outline: as §2
# [18] = biological target: Class A carbapenemase KPC-2 (Escherichia coli) (UniProt A8DS27); assay: Inhibition of beta lactamase KPC-2 in Escherichia coli 76 assessed as potentiation of meropenem-induced antibacterial activity by measuring meropenem MIC at 16 mg/L incubated for 18 hrs by broth dilution method (reference value: >[…] mg/L)
# [19] = system: Acinetobacter baumannii; assay: Inhibition of beta lactamase OXA-24 in Acinetobacter baumannii 181 assessed as potentiation of meropenem-induced antibacterial activity by measuring meropenem MIC at 16 mg/L incubated for 18 hrs by broth dilution method (reference value: […] mg/L)
# [20] = system: Pseudomonas aeruginosa; assay: Inhibition of beta lactamase AmpC in Pseudomonas aeruginosa 700 assessed as potentiation of ceftazidime-induced antibacterial activity by measuring ceftazidime MIC at 16 mg/L incubated for 18 hrs by broth dilution method (reference value: >[…] mg/L)
# [21] = system: Escherichia coli; assay: Inhibition of beta lactamase CMY-2 in Escherichia coli 77 assessed as potentiation of ceftazidime-induced antibacterial activity by measuring diameter of zone inhibition at 0.3 mg incubated for 18 hrs in presence of 30 ug ceftazidime by CLSI disc diffusion method (Rvb=13 mm); outline: as §3
# [22] = system: Klebsiella pneumoniae; assay: Inhibition of beta lactamase KPC-2 in Klebsiella pneumoniae 75 assessed as potentiation of ceftazidime-induced antibacterial activity by measuring ceftazidime MIC at 16 mg/L incubated for 18 hrs by broth dilution method (reference value: […] mg/L)
# [23] = system: Klebsiella pneumoniae; assay: Inhibition of beta lactamase SHV-12 in Klebsiella pneumoniae ATCC 700603 assessed as potentiation of ceftazidime-induced antibacterial activity by measuring ceftazidime MIC at 16 mg/L incubated for 18 hrs by broth dilution method (reference value: […] mg/L)
# [24] = system: Acinetobacter baumannii; assay: Inhibition of beta lactamase OXA-24 in Acinetobacter baumannii 181 assessed as potentiation of ceftazidime-induced antibacterial activity by measuring ceftazidime MIC at 16 mg/L incubated for 18 hrs by broth dilution method (reference value: >[…] mg/L)
# [25] = system: Pseudomonas aeruginosa; assay: Inhibition of beta lactamase OXA-15 in Pseudomonas aeruginosa 852 assessed as potentiation of ceftazidime-induced antibacterial activity by measuring ceftazidime MIC at 16 mg/L incubated for 18 hrs by broth dilution method (reference value: >[…] mg/L)
# [26] = system: Bordetella bronchiseptica; assay: Antibacterial activity against Bordetella bronchiseptica ATCC 4617 assessed as diameter of zone inhibition measured after 18 hrs by CLSI disc diffusion method; assay type: functional
# Outline: (§4)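 Disc diffusion on Mueller-Hinton II agar. Compounds dissolved in DMSO. Strains stored at -80 °C and subcultured twice on tryptic soy agar before testing. Inhibition zones read after 35 °C, 18 h.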
# [27] = system: Meyerozyma guilliermondii; assay: Antifungal activity against Candida guilliermondii IBA 155 assessed as diameter of zone inhibition incubated for 24 hrs by CLSI disc diffusion method; assay type: functional
# Outline: (§5)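 Yeast disc diffusion on Mueller-Hinton agar supplemented with 2% glucose and 0.5 mg/L methylene blue. Compounds in DMSO. Yeasts subcultured on Sabouraud dextrose agar before testing. Zones read after 35 °C, 24 h.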
# [28] = system: Klebsiella pneumoniae; conditions: ATCC 13883
# [29] = system: Enterobacter cloacae; assay: Antibacterial activity against Enterobacter cloacae DSM 6234 assessed as diameter of zone inhibition measured after 18 hrs by CLSI disc diffusion method; assay type: functional; outline: as §4
# [30] = system: Bacillus subtilis; assay: Antibacterial activity against Bacillus subtilis ATCC 6633 assessed as diameter of zone inhibition measured after 18 hrs by CLSI disc diffusion method; assay type: functional; outline: as §4
# [31] = system: Pseudomonas aeruginosa; assay: Antibacterial activity against Pseudomonas aeruginosa ATCC 27853 assessed as diameter of zone inhibition measured after 18 hrs by CLSI disc diffusion method; assay type: functional, organism-based; outline: as §4
# [32] = system: Candida parapsilosis; assay: Antifungal activity against Candida parapsilosis ATCC 22019 assessed as diameter of zone inhibition incubated for 24 hrs by CLSI disc diffusion method; assay type: functional; outline: as §5
# [33] = system: Stenotrophomonas maltophilia; assay: Antibacterial activity against Stenotrophomonas maltophilia ATCC 13637 assessed as diameter of zone inhibition measured after 18 hrs by CLSI disc diffusion method; assay type: functional; outline: as §4
# [34] = system: Serratia marcescens; conditions: ATCC 13880
# [35] = system: Acinetobacter baumannii; assay: Antibacterial activity against Acinetobacter baumannii ATCC 19606 assessed as diameter of zone inhibition measured after 18 hrs by CLSI disc diffusion method; assay type: functional; outline: as §4
# [36] = system: Candida tropicalis; assay: Antifungal activity against Candida tropicalis IBA 171 assessed as diameter of zone inhibition incubated for 24 hrs by CLSI disc diffusion method; assay type: functional; outline: as §5
# [37] = system: Enterococcus faecium; assay: Antibacterial activity against Enterococcus faecium ATCC 6057 assessed as diameter of zone inhibition measured after 18 hrs by CLSI disc diffusion method; assay type: functional; outline: as §4
# [38] = system: Staphylococcus epidermidis; assay: Antibacterial activity against Staphylococcus epidermidis ATCC 12228 assessed as diameter of zone inhibition measured after 18 hrs by CLSI disc diffusion method; assay type: functional; outline: as §4
# [39] = system: Saccharomyces cerevisiae; assay: Antifungal activity against Saccharomyces cerevisiae ATCC 9763 diameter of zone inhibition incubated for 24 hrs by CLSI disc diffusion method; assay type: functional
# Outline: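 Disc-diffusion run on Mueller-Hinton II agar with 2% glucose and 0.5 mg/L methylene blue, using compounds in DMSO. Yeast was precultured on Sabouraud dextrose agar (24–48 h, 30 °C). Zones read after 24 h at 35 °C.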
# [40] = system: Proteus mirabilis; assay: Antibacterial activity against Proteus mirabilis ATCC 12453 assessed as diameter of zone inhibition measured after 18 hrs by CLSI disc diffusion method; assay type: functional; outline: as §4
# [41] = system: Staphylococcus aureus; assay: Antibacterial activity against Staphylococcus aureus ATCC 6538P assessed as diameter of zone inhibition measured after 18 hrs by CLSI disc diffusion method; assay type: functional; outline: as §4
# [42] = system: Candida albicans; assay: Antifungal activity against Candida albicans ATCC 90028 assessed as diameter of zone inhibition incubated for 24 hrs by CLSI disc diffusion method; assay type: functional; outline: as §5
# [43] = system: Escherichia coli; assay: Antibacterial activity against Escherichia coli ATCC 25922 assessed as diameter of zone inhibition measured after 18 hrs by CLSI disc diffusion method; assay type: functional; outline: as §4
# [44] = system: Burkholderia cepacia; assay: Antibacterial activity against Burkholderia cepacia ATCC 25416 assessed as diameter of zone inhibition measured after 18 hrs by CLSI disc diffusion method; assay type: functional; outline: as §4
# [45] = system: Enterococcus faecalis; assay: Antibacterial activity against Enterococcus faecalis ATCC 29212 assessed as diameter of zone inhibition measured after 18 hrs by CLSI disc diffusion method; assay type: functional; outline: as §4
# [46] = system: Pichia kudriavzevii; assay: Antifungal activity against Candida krusei ATCC 6258 assessed as diameter of zone inhibition incubated for 24 hrs by CLSI disc diffusion method; assay type: functional; outline: as §5
# [47] = Dissociation constant, pKa1 of compound in 0.1 M NaOH by potentiometric analysis; assay type: physicochemical
smiles,measurement,setting,value
OB(O)c1ccccc1,inhibition zone (IZ),[1],22 mm
same,MIC,[2],16 µg/mL
same,inhibition zone (IZ),[3],19 mm
same,MIC,[4],8 µg/mL
same,MIC,[5],32 µg/mL
same,MIC,[6],8 µg/mL
same,MIC,[7],2 µg/mL
same,MIC,[8],32 µg/mL
same,MIC,[9],64 µg/mL
same,MIC,[10],16 µg/mL
same,MIC,[11],16 µg/mL
same,MIC,[12],8 µg/mL
same,MIC,[13],> 64 µg/mL
same,MIC,[14],16 µg/mL
same,MIC,[15],0.25 µg/mL
same,inhibition zone (IZ),[16],22 mm
same,inhibition zone (IZ),[17],14 mm
same,MIC,[18],32 µg/mL
same,MIC,[19],> 64 µg/mL
same,MIC,[20],8 µg/mL
same,inhibition zone (IZ),[21],24 mm
same,MIC,[22],16 µg/mL
same,MIC,[23],64 µg/mL
same,MIC,[24],> 64 µg/mL
same,MIC,[25],> 64 µg/mL
C[Si]1(C)OB(O)c2cccc(Br)c21,diameter of the inhibition zone (DIZ),[26],inactive
same,diameter of the inhibition zone (DIZ),[27],25 mm
same,DIZ,[28],inactive
same,diameter of the inhibition zone (DIZ),[29],inactive
same,diameter of the inhibition zone (DIZ),[30],30 mm
same,diameter of the inhibition zone (DIZ),[31],inactive
same,diameter of the inhibition zone (DIZ),[32],12 mm
same,diameter of the inhibition zone (DIZ),[33],13 mm
same,DIZ,[34],inactive
same,diameter of the inhibition zone (DIZ),[35],inactive
same,diameter of the inhibition zone (DIZ),[36],14 mm
same,diameter of the inhibition zone (DIZ),[37],24 mm
same,diameter of the inhibition zone (DIZ),[38],30 mm
same,diameter of the inhibition zone (DIZ),[39],30 mm
same,diameter of the inhibition zone (DIZ),[40],15 mm
same,diameter of the inhibition zone (DIZ),[41],35 mm
same,diameter of the inhibition zone (DIZ),[42],17 mm
same,diameter of the inhibition zone (DIZ),[43],inactive
same,diameter of the inhibition zone (DIZ),[44],inactive
same,diameter of the inhibition zone (DIZ),[45],16 mm
same,diameter of the inhibition zone (DIZ),[46],24 mm
same,pKa,[47],6.5
